According to ChEMBL document CHEMBL4028845, “Design, Synthesis, and Properties of a Potent Inhibitor of Pseudomonas aeruginosa Deacetylase LpxC” (J Med Chem, 2017):
Values after ≈ are worked out from the molar mass of the structure shown.

Columns and labels:
[1] = target: T1, UDP-3-O-acyl-N-acetylglucosamine deacetylase (Pseudomonas aeruginosa (strain ATCC 15692 / PAO1 / 1C / PRS 101 / LMG12228), UniProt P47205); assay: Inhibition of Pseudomonas aeruginosa LpxC using UDP-3-O-(R-hydroxydecanoyl)-N-acetylglucosamine as substrate preincubated for 30 mins followed by substrate addition measured after 20 mins by LC-MS/MS analysis
T1 sequence (P47205 whole entry): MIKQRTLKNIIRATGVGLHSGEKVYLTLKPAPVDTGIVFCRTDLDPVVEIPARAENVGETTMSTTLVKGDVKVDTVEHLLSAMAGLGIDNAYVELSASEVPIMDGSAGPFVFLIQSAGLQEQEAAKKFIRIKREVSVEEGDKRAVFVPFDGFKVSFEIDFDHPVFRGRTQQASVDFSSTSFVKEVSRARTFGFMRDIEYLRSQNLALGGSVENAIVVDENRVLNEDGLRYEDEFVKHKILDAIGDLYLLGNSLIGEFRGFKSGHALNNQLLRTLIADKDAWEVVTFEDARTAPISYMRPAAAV

Pseudomonas aeruginosa [2] = assay: Antibacterial activity against Pseudomonas aeruginosa PAO1 K767 after 18 to 24 hrs; format: functional
Method in brief: (§1)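 Broth MIC per CLSI guidelines in cation-adjusted Mueller Hinton broth. Compounds were dissolved and serially diluted in DMSO (carbapenems in water) before addition to plates. Incubation was at 37 °C for 18−24 h. MIC is the lowest concentration preventing visible growth. MIC50/MIC90 are the concentrations inhibiting 50% or 90% of isolates tested.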

Pseudomonas aeruginosa [3] = assay: Antibacterial activity against mexAB-oprM deficient Pseudomonas aeruginosa K1119 after 18 to 24 hrs; format: functional; method in brief: as §1
Pseudomonas aeruginosa [4] = assay: Antibacterial activity against hypersusceptible Pseudomonas aeruginosa Z61 after 18 to 24 hrs; format: functional; method in brief: as §1
[5] = Solubility of the compound at pH 6.8 by high throughput screening assay; format: physicochemical; conditions: buffer
[6] = Cytotoxicity against human K562 cells assessed as reduction in cell viability after 72 hrs by WST1 assay; format: cell-based
Method in brief: (§2)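 Cells were grown and assayed in medium with 10% heat-inactivated FBS and exposed to compound for 72 h. Metabolic activity was read as WST-1 cleavage to formazan at A450, with puromycin as positive control. CC50 (50% reduction in viability) was calculated from dose-response curves.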

[7] = Cytotoxicity against human HepG2 cells assessed as reduction in cell viability after 72 hrs by WST1 assay; format: cell-based; method in brief: as §2
Pseudomonas aeruginosa [8] = assay: Antibacterial activity against Pseudomonas aeruginosa clinical isolate after 18 to 24 hrs; format: functional

CCc1ccc(-c2ccc(C(=O)N[C@H](C(=O)NO)[C@@H](C)N)cc2)cc1
IC50 [1]: 1.46 nM | MIC (Pseudomonas aeruginosa [2]): 2 µg/mL (≈ 5.86 µM) | MIC (Pseudomonas aeruginosa [3]): 0.06 µg/mL (≈ 0.176 µM) | MIC (Pseudomonas aeruginosa [4]): 0.25 µg/mL (≈ 0.732 µM) | solubility ([5]; read-out: solubility): 4 µg/mL | CC50 at 72 h [6]: 7.37 µM | CC50 at 72 h [7]: 12.8 µM

CCCCc1ccc(C(=O)N[C@H](C(=O)NO)[C@@H](C)N)cc1
IC50 [1]: 37.5 nM | MIC (Pseudomonas aeruginosa [2]): 8 µg/mL (≈ 27.3 µM) | MIC (Pseudomonas aeruginosa [3]): 0.5 µg/mL (≈ 1.7 µM) | MIC (Pseudomonas aeruginosa [4]): 1 µg/mL (≈ 3.41 µM) | solubility ([5]; read-out: solubility): > 293 µg/mL | CC50 at 72 h [6]: 42.3 µM | CC50 at 72 h [7]: 125 µM

CC#CCOc1ccc(C(=O)N[C@H](C(=O)NO)[C@@H](N)C(F)(F)F)cc1
IC50 [1]: 39 nM | MIC (Pseudomonas aeruginosa [2]): 16 µg/mL (≈ 44.5 µM) | MIC (Pseudomonas aeruginosa [3]): 0.25 µg/mL (≈ 0.696 µM) | MIC (Pseudomonas aeruginosa [4]): 1 µg/mL (≈ 2.78 µM)

C[C@@H](N)[C@H](NC(=O)c1ccc(N2CCOCC2)cc1)C(=O)NO
IC50 [1]: 1640 nM | MIC (Pseudomonas aeruginosa [2]): > 128 µg/mL | MIC (Pseudomonas aeruginosa [3]): 16 µg/mL (≈ 49.6 µM) | MIC (Pseudomonas aeruginosa [4]): 32 µg/mL (≈ 99.3 µM)

C[C@@H](O)[C@H]1C(=O)N2C(C(=O)O)=C(SCCNC=N)C[C@H]12 [IMIPENEM ANHYDROUS]
MIC50 (Pseudomonas aeruginosa [8]): 2 µg/mL (≈ 6.68 µM) | MIC90 (Pseudomonas aeruginosa [8]): 16 µg/mL (≈ 53.4 µM)

CC#CCOc1ccc(C(=O)N[C@H](C(=O)NO)[C@H](C)N)cc1
IC50 [1]: 16.4 nM | MIC (Pseudomonas aeruginosa [2]): 1 µg/mL (≈ 3.28 µM) | MIC (Pseudomonas aeruginosa [3]): 0.5 µg/mL (≈ 1.64 µM) | MIC (Pseudomonas aeruginosa [4]): 1 µg/mL (≈ 3.28 µM)

C[C@@H](N)[C@H](NC(=O)[C@H]1CC[C@H](C(C)(C)C)CC1)C(=O)NO
IC50 [1]: 117 nM | MIC (Pseudomonas aeruginosa [2]): 128 µg/mL (≈ 428 µM) | MIC (Pseudomonas aeruginosa [3]): 16 µg/mL (≈ 53.4 µM) | MIC (Pseudomonas aeruginosa [4]): 32 µg/mL (≈ 107 µM)

CCc1ccc(-c2ccc(C(=O)N[C@H](C(=O)NO)[C@@H](C)NCC(=O)N3CCNC(=O)C3)cc2)cc1
MIC (Pseudomonas aeruginosa [2]): 16 µg/mL (≈ 33.2 µM) | MIC (Pseudomonas aeruginosa [3]): 0.125 µg/mL (≈ 0.26 µM) | MIC (Pseudomonas aeruginosa [4]): 1 µg/mL (≈ 2.08 µM)

CC1(C)S[C@@H]2[C@H](NC(=O)[C@H](C(=O)O)c3ccsc3)C(=O)N2[C@H]1C(=O)O [TICARCILLIN]
MIC50 (Pseudomonas aeruginosa [8]): 128 µg/mL (≈ 333 µM) | MIC90 (Pseudomonas aeruginosa [8]): > 128 µg/mL

CC#CCOc1ccc(C(=O)NC(C(=O)NO)C(C)(C)N)cc1 (racemic)
MIC (Pseudomonas aeruginosa [2]): 2 µg/mL (≈ 6.26 µM) | MIC (Pseudomonas aeruginosa [3]): 0.25 µg/mL (≈ 0.783 µM) | MIC (Pseudomonas aeruginosa [4]): 0.25 µg/mL (≈ 0.783 µM)

COLISTIN
MIC50 (Pseudomonas aeruginosa [8]): 0.5 µg/mL | MIC90 (Pseudomonas aeruginosa [8]): 2 µg/mL

C[C@@H](NCC(=O)N1CCNC(=O)C1)[C@H](NC(=O)c1ccc(C#Cc2ccccc2)cc1)C(=O)NO
IC50 [1]: 4.19 nM | MIC (Pseudomonas aeruginosa [2]): 32 µg/mL (≈ 67 µM) | MIC (Pseudomonas aeruginosa [3]): 0.5 µg/mL (≈ 1.05 µM) | MIC (Pseudomonas aeruginosa [4]): 4 µg/mL (≈ 8.38 µM) | solubility [5]: 0.392 µM | CC50 at 72 h [6]: > 100 µM

C[C@@H](O)[C@H]1C(=O)N2C(C(=O)O)=C(S[C@@H]3CN[C@H](CNS(N)(=O)=O)C3)[C@H](C)[C@H]12 [DORIPENEM]
MIC50 (Pseudomonas aeruginosa [8]): 1 µg/mL (≈ 2.38 µM) | MIC90 (Pseudomonas aeruginosa [8]): 32 µg/mL (≈ 76.1 µM)

CC(C)(O/N=C(\C(=O)N[C@@H]1C(=O)N2C(C(=O)[O-])=C(C[n+]3ccccc3)CS[C@H]12)c1csc(N)n1)C(=O)O [CEFTAZIDIME]
MIC50 (Pseudomonas aeruginosa [8]): 4 µg/mL (≈ 7.32 µM) | MIC90 (Pseudomonas aeruginosa [8]): > 128 µg/mL
